# Measured values gathered from unrelated publications.
# Lines come from different studies, so protocols differ.
# Target: Serine/threonine-protein kinase N2 (PKN2, Homo sapiens, UniProt Q16513)
SMILES,test,test system,conditions,quantity,value
Cn1c(=O)n(-c2ccc(C(C)(C)C#N)cc2)c2c3cc(-c4cnc5ccccc5c4)ccc3ncc21,"enzyme activity, inhibitor",,10 µM,remaining activity,74%
c1cnn2ncc(-c3ccnc(N4CCC45COC5)n3)c2c1,binding,,1 µM,remaining binding,89%
CCN(CC)CCNC(=O)c1c(C)[nH]c(/C=C2\C(=O)Nc3ccc(F)cc32)c1C,"enzyme activity, inhibitor",,10 µM,inhibition,69%
CN1CC(Oc2cnc(C#N)cc2-c2ccn3nc(NC(=O)C4CC4)cc3c2)C1,"enzyme activity, inhibitor",,1 µM,inhibition,15%
CNC(=O)c1cc(Oc2ccc(NC(=O)Nc3ccc(Cl)c(C(F)(F)F)c3)cc2)ccn1,"enzyme activity, inhibitor",,10 µM,inhibition,20%
COc1cc(/C=C/C(=O)CC(=O)/C=C/c2ccc(O)c(OC)c2)ccc1O,"enzyme activity, inhibitor",,1 µM,activity vs control,114%
O=C(NS(=O)(=O)c1ccc(NCC2CCOCC2)c([N+](=O)[O-])c1)c1ccc(N2CCN(Cc3ccc(C(F)(F)F)cc3-c3ccc(Cl)cc3)CC2)cc1Oc1cnc2[nH]ccc2c1,"cell-free assay, competition with immobilised ligand",,1 µM,remaining binding,93%
COc1cc(Nc2cnc(C#N)c(O[C@H](C)CN(C)C)n2)ncc1-c1cnn(C)c1,"enzyme activity, inhibitor, radiometric",,1 µM,remaining activity,87%
CCCOc1ccc(OC)c(F)c1C(=O)c1ccc(C(=O)N[C@@H]2CNC[C@H]2NC(=O)c2ccc3[nH]ncc3c2)cc1,"enzyme activity, inhibitor",,0.1 µM,remaining activity,53%
CC(C)CC(=O)N1CCc2nc(-c3ccc(Br)cc3)nc(N(C)Cc3ccccc3)c2C1,"cell-free assay, competition with immobilised ligand",,0.1 µM,remaining binding,80%
O=C(Nc1cnn(-c2csc(C(=O)NC3COC3)c2)c1)Nc1c(F)cccc1Cl,"enzyme activity, inhibitor",,5 µM,remaining activity,105%
O=S(=O)(c1cccc2cnccc12)N1CCCNCC1,cell-free assay,,0.5 µM,remaining signal,103%
CCCCNc1ncc2c(-c3ccc(F)cc3)nn(C[C@H]3CC[C@H](N)CC3)c2n1,"target engagement in cells, inhibitor, chemoproteomics",,20 mM,inhibition,2.9%
Cc1cnc(NC2CCOCC2)nc1-n1cnc(C(=O)NC(CN)c2cc(F)cc(Cl)c2)c1 (stereo not shown),"enzyme activity, inhibitor, radiometric",,1 µM,remaining activity,63%
CC(C)(O)[C@H]1CC[C@H](Nc2ccc3ncc(-c4cccc(C(F)(F)F)c4)n3n2)CC1,"enzyme activity, inhibitor",,1 µM,remaining activity,95.9%
CC(C)(C)C(=O)c1sc(NC2CCCCC2)nc1N,"enzyme activity, inhibitor",,10 µM,remaining activity,95%
O=C1Nc2ccc(Cl)cc2C1=Cc1cc(Cl)c(O)c(Cl)c1,cell-free assay,,0.5 µM,remaining signal,114%
Cn1c2c(c3ccc(Cl)c(Cl)c31)C(C#N)C1(CCCC1)NC2=O (stereo not shown),"thermal stability, DSF",,10 µM,ΔTm,0 °C
CNc1cc(Oc2cc(C(=O)Nc3cc(N4CCN(C)CC4)cc(C(F)(F)F)c3)ccc2C)ncn1,"target engagement in cells, inhibitor, chemoproteomics",Huh-7,1 µM,inhibition,-99.7%
CCS(=O)(=O)c1cc2cc(C[C@@](O)(CC(C)(C)c3ccc(F)cc3C(N)=O)C(F)(F)F)[nH]c2cn1,"cell-free assay, competition with immobilised ligand",,1 µM,remaining binding,85%
CN(c1ncccc1CNc1nc(Nc2ccc3c(c2)CC(=O)N3)ncc1C(F)(F)F)S(C)(=O)=O,"enzyme activity, inhibitor",,1 µM,inhibition,47%
CN(C)c1ncnc(-c2ccc3nc(Nc4cc(CN5CCN(C(=O)CC(F)(F)F)CC5)ccn4)[nH]c3c2)c1Cl,"cell-free assay, competition with immobilised ligand",,1 µM,remaining binding,85%
Cc1ccc(Nc2nccc(N(C)c3ccc4c(C)n(C)nc4c3)n2)cc1S(N)(=O)=O,"enzyme activity, inhibitor",,0.3 µM,inhibition,19%
CO[C@H]1CC[C@H](CNc2ccc(S(=O)(=O)NC(=O)c3ccc(N4CCN(CC5=C(c6ccc(Cl)cc6)CC(C)(C)CC5)CC4)cc3Oc3cnc4[nH]ccc4c3)cc2[N+](=O)[O-])CC1,"cell-free assay, competition with immobilised ligand",,1 µM,remaining binding,97%
Cc1ccc(C(=O)NCc2ccsc2)cc1C#Cc1cn(C(C)C)c2ncnc(N)c12,"enzyme activity, inhibitor",,1 µM,activity vs control,113%
CCCS(=O)(=O)Nc1ccc(F)c(C(=O)c2c[nH]c3ncc(-c4ccc(Cl)cc4)cc23)c1F,"enzyme activity, inhibitor",,1 µM,inhibition,< 10%
COc1cc(-c2cc(-c3ccc(N4CCNCC4)cc3)cnc2C)cc(OC)c1OC,"enzyme activity, inhibitor",,0.1 µM,inhibition,4%
CC1=C(C#N)[C@@H](c2ccc3[nH]nc(C)c3c2)C(C#N)=C(c2ccc(Cl)cc2)N1,"cell-free assay, competition with immobilised ligand",,1 µM,remaining binding,74.6%
COc1cc(Cl)c(C(=O)N[C@@H](CN[C@H]2CC[C@@H](N)CC2)Cc2ccc(C#N)cc2)cc1-c1ccc(CN[C@H](C)c2ccc(C)cc2)o1,"enzyme activity, inhibitor",,1 µM,remaining activity,102%
Cn1c2c(c3ccc(Cl)c(Cl)c31)C(C#N)C(C)(C)NC2=O (stereo not shown),"thermal stability, DSF",,10 µM,ΔTm,1.3 °C
CNC(=O)Nc1ccc2c(c1)CC[C@@]21OC(=O)N(CC(=O)N(Cc2ccc(F)cc2)[C@@H](C)C(F)(F)F)C1=O,"cell-free assay, competition with immobilised ligand",,1 µM,remaining binding,97%
CC(C)(C)c1nc(-c2cccc(NS(=O)(=O)c3c(F)cccc3F)c2F)c(-c2ccnc(N)n2)s1,"enzyme activity, inhibitor, radiometric",,1 µM,remaining activity,78%
CCCOc1ccc([C@H]2[C@H](C(=O)O)[C@@H](c3ccc4c(c3)OCO4)CN2CC(=O)Nc2c(CC)cccc2CC)cc1,"cell-free assay, competition with immobilised ligand",,1 µM,remaining binding,100%
CNCc1ccc(-c2cc(-c3nc(-c4ccc(S(=O)(=O)C(C)C)cc4)cnc3N)on2)cc1,"enzyme activity, inhibitor",,0.4 µM,inhibition,59%
